How the values were obtained:
Format in all cases: functional
Mus musculus [1] = test: Number of survivors on 60th day at dose 15 mg/kg/day in 10 mice implanted with P388 leukemia cell line
Mus musculus [2] = test: Percent increase in life span at dose 5 mg/kg/day in 10 mice implanted with P388 leukemia cell line
In short: (§1)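 Female DBA2 mice inoculated iv on day 0 with 10^4 P388 cells; single iv treatment on day 1 with drug as sulfate salt in physiological saline. Survival followed; %ILS from all deaths and survivors as (T/C × 100) − 100, maximal MST 30 days; survivors counted on days 30 and 60. Most experiments confirmed three times.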

Mus musculus [3] = test: Number of survivors on 60th day at dose 5 mg/kg/day in 10 mice implanted with P388 leukemia cell line
Mus musculus [4] = test: Number of survivors of DBA2 mice on 60th day after inoculation with L1210 leukemia cell line intravenously at a dose of 12.5 mg/kg/day; 0/10; conditions: route intravenous
Mus musculus [5] = test: Number of survivors on 30th day at dose 12.5 mg/kg/day in 10 mice implanted with P388 leukemia cell line
Mus musculus [6] = test: Number of survivors on 30th day at dose 25 mg/kg/day in 10 mice implanted with P388 leukemia cell line
Mus musculus [7] = test: Percent increase in life span at dose 10 mg/kg/day in 10 mice implanted with P388 leukemia cell line; in short: as §1
Mus musculus [8] = test: Number of survivors on 30th day at dose 10 mg/kg/day in 10 mice implanted with P388 leukemia cell line
Mus musculus [9] = test: Number of survivors on 30th day at dose 5 mg/kg/day in 10 mice implanted with P388 leukemia cell line
Mus musculus [10] = test: Percent increase in life span at dose 12.5 mg/kg/day in 10 mice implanted with P388 leukemia cell line; in short: as §1
Mus musculus [11] = test: Number of survivors on 60th day at dose 12.5 mg/kg/day in 10 mice implanted with P388 leukemia cell line
Mus musculus [12] = test: Number of survivors on 60th day at dose 10 mg/kg/day in 10 mice implanted with P388 leukemia cell line
Mus musculus [13] = test: Percent increase in life span at dose 25 mg/kg/day in 10 mice implanted with P388 leukemia cell line
Mus musculus [14] = test: Number of survivors on 60th day at dose 25 mg/kg/day in 10 mice implanted with P388 leukemia cell line
Mus musculus [15] = test: Percent increase in life span of DBA2 mice after inoculation with L1210 leukemia intravenously at a dose of 12.5 mg/kg per day; conditions: route intravenous
In short: (§2)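 Female DBA2 mice inoculated iv on day 0 with 10^4 L1210 cells; drugs given iv as sulfate salts in physiological saline, mostly once on day 1. %ILS from all deaths and survivors as (T/C × 100) − 100; survivors scored on days 30 and 60.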

Mus musculus [16] = test: Number of survivors of DBA2 mice on 30th day after inoculation with L1210 leukemia cell line intravenously at a dose of 12.5 mg/kg/day; 0/10; conditions: route intravenous
Mus musculus [17] = test: Number of survivors on 30th day at dose 15 mg/kg/day in 10 mice implanted with P388 leukemia cell line
Mus musculus [18] = test: Percent increase in life span at dose 15 mg/kg/day in 10 mice implanted with P388 leukemia cell line; in short: as §1
Mus musculus [19] = test: Number of survivors on 30th day at dose 7 mg/kg/day in 10 mice implanted with P388 leukemia cell line
Mus musculus [20] = test: Number of survivors of DBA2 mice on 60th day after inoculation with L1210 leukemia cell line intravenously at a dose of 6 mg/kg/day; 0/10; conditions: route intravenous
Mus musculus [21] = test: Number of survivors on 30th day at dose 8 mg/kg/day in 10 mice implanted with P388 leukemia cell line
Mus musculus [22] = test: Number of survivors on 30th day at dose 3 mg/kg/day in 10 mice implanted with P388 leukemia cell line; 0/10
Mus musculus [23] = test: Percent increase in life span at dose 6 mg/kg/day in 10 mice implanted with P388 leukemia cell line; in short: as §1
Mus musculus [24] = test: Percent increase in life span at dose 8 mg/kg/day in 10 mice implanted with P388 leukemia cell line; in short: as §1
Mus musculus [25] = test: Number of survivors on 60th day at dose 8 mg/kg/day in 10 mice implanted with P388 leukemia cell line; in short: as §1
Mus musculus [26] = test: Number of survivors of DBA2 mice on 60th day after inoculation with L1210 leukemia cell line intravenously at a dose of 7 mg/kg/day; 0/10; conditions: route intravenous
Mus musculus [27] = test: Percent increase in life span at dose 3 mg/kg/day in 10 mice implanted with P388 leukemia cell line; in short: as §1
Mus musculus [28] = test: Number of survivors of DBA2 mice on 30th day after inoculation with L1210 leukemia cell line intravenously at a dose of 7 mg/kg/day; 0/10; conditions: route intravenous
Mus musculus [29] = test: Number of survivors on 30th day at dose 6 mg/kg/day in 10 mice implanted with P388 leukemia cell line
Mus musculus [30] = test: Percent increase in life span at dose 7 mg/kg/day in 10 mice implanted with P388 leukemia cell line; in short: as §1
Mus musculus [31] = test: Percent increase in life span at dose 9 mg/kg/day in 10 mice implanted with P388 leukemia cell line; in short: as §1
Mus musculus [32] = test: Percent increase in life span of DBA2 mice after inoculation with L1210 leukemia intravenously at a dose of 7 mg/kg per day; conditions: route intravenous; in short: as §2
Mus musculus [33] = test: Number of survivors on 60th day at dose 3 mg/kg/day in 10 mice implanted with P388 leukemia cell line
Mus musculus [34] = test: Number of survivors on 30th day at dose 9 mg/kg/day in 10 mice implanted with P388 leukemia cell line
Mus musculus [35] = test: Number of survivors on 60th day at dose 7 mg/kg/day in 10 mice implanted with P388 leukemia cell line; in short: as §1
Mus musculus [36] = test: Percent increase in life span of DBA2 mice after inoculation with L1210 leukemia intravenously at a dose of 6 mg/kg per day; conditions: route intravenous; in short: as §2
Mus musculus [37] = test: Number of survivors of DBA2 mice on 30th day after inoculation with L1210 leukemia cell line intravenously at a dose of 6 mg/kg/day; 0/10; conditions: route intravenous
Mus musculus [38] = test: Number of survivors on 60th day at dose 6 mg/kg/day in 10 mice implanted with P388 leukemia cell line
Mus musculus [39] = test: Number of survivors on 60th day at dose 9 mg/kg/day in 10 mice implanted with P388 leukemia cell line
Mus musculus [40] = test: Number of survivors on 30th day at dose 80 mg/kg/day in 10 mice implanted with P388 leukemia cell line; 0/10
Mus musculus [41] = test: Percent increase in life span at dose 60 mg/kg/day in 10 mice implanted with P388 leukemia cell line; in short: as §1
Mus musculus [42] = test: Percent increase in life span at dose 80 mg/kg/day in 10 mice implanted with P388 leukemia cell line; in short: as §1
Mus musculus [43] = test: Number of survivors on 30th day at dose 65 mg/kg/day in 10 mice implanted with P388 leukemia cell line; 0/10
Mus musculus [44] = test: Number of survivors on 60th day at dose 60 mg/kg/day in 10 mice implanted with P388 leukemia cell line; 0/10; in short: as §1
Mus musculus [45] = test: Number of survivors on 60th day at dose 80 mg/kg/day in 10 mice implanted with P388 leukemia cell line; 0/10
Mus musculus [46] = test: Percent increase in life span at dose 70 mg/kg/day in 10 mice implanted with P388 leukemia cell line; in short: as §1
Mus musculus [47] = test: Number of survivors on 60th day at dose 55 mg/kg/day in 10 mice implanted with P388 leukemia cell line; 0/10
Mus musculus [48] = test: Percent increase in life span at dose 55 mg/kg/day in 10 mice implanted with P388 leukemia cell line; in short: as §1
Mus musculus [49] = test: Number of survivors on 30th day at dose 55 mg/kg/day in 10 mice implanted with P388 leukemia cell line; 0/10
Mus musculus [50] = test: Number of survivors on 30th day at dose 70 mg/kg/day in 10 mice implanted with P388 leukemia cell line; 0/10
Mus musculus [51] = test: Number of survivors on 60th day at dose 70 mg/kg/day in 10 mice implanted with P388 leukemia cell line; 0/10
Mus musculus [52] = test: Number of survivors on 60th day at dose 65 mg/kg/day in 10 mice implanted with P388 leukemia cell line; 0/10
Mus musculus [53] = test: Number of survivors on 30th day at dose 60 mg/kg/day in 10 mice implanted with P388 leukemia cell line; 0/10
Mus musculus [54] = test: Percent increase in life span at dose 65 mg/kg/day in 10 mice implanted with P388 leukemia cell line; in short: as §1

CCOC(=O)[C@H](C)NC(=O)[C@@]1(O)[C@H](O)[C@]2(CC)C=CCN3CC[C@@]4(c5cc([C@@]6(C(=O)OC)C[C@H]7C[N@](CCc8c6[nH]c6ccccc86)C[C@](O)(CC)C7)c(OC)cc5N(C)[C@@]14C)[C@@H]32
Survivors (Mus musculus [1]): 0 | ILS at 5 mg/kg/day (Mus musculus [2]): 27.6% | Survivors (Mus musculus [3]): 0 | Survivors (Mus musculus [4]): 0 | Survivors (Mus musculus [5]): 1 | Survivors (Mus musculus [6]): 2 | ILS at 10 mg/kg/day (Mus musculus [7]): 36.8% | Survivors (Mus musculus [8]): 2 | Survivors (Mus musculus [9]): 0 | ILS at 12.5 mg/kg/day (Mus musculus [10]): 46% | Survivors (Mus musculus [11]): 1 | Survivors (Mus musculus [12]): 2 | ILS at 25 mg/kg/day (Mus musculus [13]): 63.8% | Survivors (Mus musculus [14]): 1 | ILS at 12.5 mg/kg/day (Mus musculus [15]): 50% | Survivors (Mus musculus [16]): 0 | Survivors (Mus musculus [17]): 0 | ILS at 15 mg/kg/day (Mus musculus [18]): 39%

CC[C@H](C)[C@H](NC(=O)[C@@]1(O)[C@H](O)[C@]2(CC)C=CCN3CC[C@@]4(c5cc([C@@]6(C(=O)OC)C[C@H]7C[N@](CCc8c6[nH]c6ccccc86)C[C@](O)(CC)C7)c(OC)cc5N(C)[C@@]14C)[C@@H]32)C(=O)OC
ILS at 5 mg/kg/day (Mus musculus [2]): 66.5% | Survivors (Mus musculus [3]): 1 | Survivors (Mus musculus [19]): 5 | Survivors (Mus musculus [20]): 0 | Survivors (Mus musculus [21]): 3 | Survivors (Mus musculus [22]): 0 | ILS at 6 mg/kg/day (Mus musculus [23]): 118% | ILS at 8 mg/kg/day (Mus musculus [24]): 149% | Survivors (Mus musculus [9]): 3 | Survivors (Mus musculus [25]): 3 | Survivors (Mus musculus [26]): 0 | ILS at 3 mg/kg/day (Mus musculus [27]): 41.3% | Survivors (Mus musculus [28]): 0 | Survivors (Mus musculus [29]): 3 | ILS at 7 mg/kg/day (Mus musculus [30]): 164% | ILS at 9 mg/kg/day (Mus musculus [31]): 48.3% | ILS at 7 mg/kg/day (Mus musculus [32]): 64% | Survivors (Mus musculus [33]): 0 | Survivors (Mus musculus [34]): 4 | Survivors (Mus musculus [35]): 2 | ILS at 6 mg/kg/day (Mus musculus [36]): 65.7% | Survivors (Mus musculus [37]): 0 | Survivors (Mus musculus [38]): 0 | Survivors (Mus musculus [39]): 4

CCCCOC(=O)[C@H](CC(C)C)NC(=O)[C@@]1(O)[C@H](O)[C@]2(CC)C=CCN3CC[C@@]4(c5cc([C@@]6(C(=O)OC)C[C@H]7C[N@](CCc8c6[nH]c6ccccc86)C[C@](O)(CC)C7)c(OC)cc5N(C)[C@@]14C)[C@@H]32
Survivors (Mus musculus [40]): 0 | ILS at 60 mg/kg/day (Mus musculus [41]): 26% | ILS at 80 mg/kg/day (Mus musculus [42]): 27.6% | Survivors (Mus musculus [43]): 0 | Survivors (Mus musculus [44]): 0 | Survivors (Mus musculus [45]): 0 | ILS at 70 mg/kg/day (Mus musculus [46]): 26.7% | Survivors (Mus musculus [47]): 0 | ILS at 55 mg/kg/day (Mus musculus [48]): 23% | Survivors (Mus musculus [49]): 0 | Survivors (Mus musculus [50]): 0 | Survivors (Mus musculus [51]): 0 | Survivors (Mus musculus [52]): 0 | Survivors (Mus musculus [53]): 0 | ILS at 65 mg/kg/day (Mus musculus [54]): 13.8%

— ChEMBL document CHEMBL1122917, “Vinblastin-23-oyl amino acid derivatives: chemistry, physicochemical data, toxicity, and antitumor activities against P388 and L1210 leukemias” (J Med Chem, 1985)
